From ChEMBL document CHEMBL3046613 (J Agric Food Chem, 2010)
≈ marks a conversion by molar mass, not a printed value. Structures can show the parent of a compound that is named as a salt.

Experiments:
Tobacco mosaic virus [1] = assay: Antiviral activity against Tobacco mosaic virus (TMV) pre-treated with 100 ug/mL compound for 30 min followed by inoculation on left side of Nicotiana tabacum leaves assessed as virus inactivation effect measured 3 to 4 days post viral infection; type: functional
Outline: (§1)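 TMV was mixed with an equal volume of compound solution for 30 min, then inoculated on the left half of N. tabacum L. leaves. A solvent-plus-virus mixture was inoculated on the right half as control. Local lesions were counted 3-4 days after inoculation. Each compound was run in three replicates.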

Tobacco mosaic virus [2] = assay: Antiviral activity against Tobacco mosaic virus (TMV) inoculated on fresh tobacco leaves followed by dipping into compound solution at 5 ug/mL for 20 min and measured 72 hr post compound treatment by half-leaf method; type: functional
Outline: (§2)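 Half-leaf method. Fresh tobacco leaves at the 5-6 growth stage were inoculated by juice-leaf rubbing with TMV at 5.88 × 10-2 μg/mL. Leaves were cut into halves along the main vein. Each half was immersed for 20 min in compound solution or in double-distilled water, then cultured at 25 °C for 72 h. Each concentration was run at least three times.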

Tobacco mosaic virus [3] = assay: Antiviral activity against Tobacco mosaic virus (TMV) inoculated on fresh tobacco leaves followed by dipping into compound solution at 50 ug/mL for 20 min and measured 72 hr post compound treatment by half-leaf method; type: functional; outline: as §2
Tobacco mosaic virus [4] = assay: Antiviral activity against Tobacco mosaic virus (TMV) inoculated on fresh tobacco leaves followed by dipping into compound solution at 25 ug/mL for 20 min and measured 72 hr post compound treatment by half-leaf method; type: functional; outline: as §2
Tobacco mosaic virus [5] = assay: Antiviral activity against Tobacco mosaic virus (TMV) inoculated on 100 ug/mL compound smeared Nicotiana tabacum leaves assessed as protective effect against viral infection measured 3 to 4 days post viral infection; type: functional
Outline: (§3)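 N. tabacum L. leaves of the same age were used. Compound solution was smeared on the left half and solvent control on the right half. Leaves were inoculated with TMV 12 h later.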

Tobacco mosaic virus [6] = assay: Antiviral activity against Tobacco mosaic virus (TMV) inoculated on fresh tobacco leaves followed by dipping into compound solution for 20 min and measured 72 hr post compound treatment by half-leaf method; type: functional, organism-based; outline: as §2
Tobacco mosaic virus [7] = assay: Antiviral activity against Tobacco mosaic virus (TMV) inoculated on whole Nicotiana tabacum leaves followed by smearing with 100 ug/mL compound solution on left side of leaves assessed as viral infection curative effect measured 3 to 4 days post viral infection; type: functional
Outline: (§4)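 Whole growing N. tabacum L. leaves of the same age were dip-inoculated with TMV at 6.0 × 10-3 mg/mL.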

Tobacco mosaic virus [8] = assay: Antiviral activity against Tobacco mosaic virus (TMV) inoculated on fresh tobacco leaves followed by dipping into compound solution at 100 ug/mL for 20 min and measured 72 hr post compound treatment by half-leaf method; type: functional; outline: as §2
Tobacco mosaic virus [9] = assay: Antiviral activity against Tobacco mosaic virus (TMV) inoculated on fresh tobacco leaves followed by dipping into compound solution at 40 ug/mL for 20 min and measured 72 hr post compound treatment by half-leaf method; type: functional; details: for inhibition at 40 µg/mL: Tobacco mosaic virus; outline: as §2
Tobacco mosaic virus [10] = assay: Antiviral activity against Tobacco mosaic virus (TMV) inoculated on whole Nicotiana tabacum leaves followed by smearing with 500 ug/mL compound solution on left side of leaves assessed as viral infection curative effect measured 3 to 4 days post viral infection; type: functional; outline: as §4
Tobacco mosaic virus [11] = assay: Antiviral activity against Tobacco mosaic virus (TMV) pre-treated with 500 ug/mL compound for 30 min followed by inoculation on left side of Nicotiana tabacum leaves assessed as virus inactivation effect measured 3 to 4 days post viral infection; type: functional; outline: as §1
Tobacco mosaic virus [12] = assay: Antiviral activity against Tobacco mosaic virus (TMV) inoculated on fresh tobacco leaves followed by dipping into compound solution at 250 ug/mL for 20 min and measured 72 hr post compound treatment by half-leaf method; type: functional; outline: as §2
Tobacco mosaic virus [13] = assay: Antiviral activity against Tobacco mosaic virus (TMV) inoculated on fresh tobacco leaves followed by dipping into compound solution at 125 ug/mL for 20 min and measured 72 hr post compound treatment by half-leaf method; type: functional; outline: as §2
Tobacco mosaic virus [14] = assay: Antiviral activity against Tobacco mosaic virus (TMV) inoculated on 500 ug/mL compound smeared Nicotiana tabacum leaves assessed as protective effect against viral infection measured 3 to 4 days post viral infection; type: functional; outline: as §3
Tobacco mosaic virus [15] = assay: Antiviral activity against Tobacco mosaic virus (TMV) inoculated on fresh tobacco leaves followed by dipping into compound solution at 500 ug/mL for 20 min and measured 72 hr post compound treatment by half-leaf method; type: functional; outline: as §2

| Structure (SMILES) | Activity (Tobacco mosaic virus [1]) [%] | inhibition at 5 µg/mL (Tobacco mosaic virus [2]) [%] | inhibition at 50 µg/mL (Tobacco mosaic virus [3]) [%] | inhibition at 25 µg/mL (Tobacco mosaic virus [4]) [%] | Activity (Tobacco mosaic virus [5]) [%] | EC50 (Tobacco mosaic virus [6]) [µg/mL] | Activity (Tobacco mosaic virus [7]) [%] | inhibition at 100 µg/mL (Tobacco mosaic virus [8]) [%] | inhibition (INH) (Tobacco mosaic virus [9]) [%] | inhibition at 40 µg/mL (Tobacco mosaic virus [9]) [%] | Activity (Tobacco mosaic virus [10]) [%] | Activity (Tobacco mosaic virus [11]) [%] | inhibition at 250 µg/mL (Tobacco mosaic virus [12]) [%] | inhibition at 125 µg/mL (Tobacco mosaic virus [13]) [%] | Activity (Tobacco mosaic virus [14]) [%] | inhibition at 500 µg/mL (Tobacco mosaic virus [15]) [%] |
| --- | --- | --- | --- | --- | --- | --- | --- | --- | --- | --- | --- | --- | --- | --- | --- | --- |
| CC1(C)C2CC[C@]1(S(=O)(=O)O)C(=O)C2.COc1cc2c3c(c4cc(OC)c(OC)cc4c2cc1OC)CN1CCCC1C3 (stereo unspecified) | 55.6 | 32.3 | 60.6 | 42.4 | 47.7 | 23.6 | 65.5 | 73.9 | – | – | – | – | – | – | – | – |
| COc1cc(/C=C/C(=O)O)ccc1O.COc1cc2c3c(c4cc(OC)c(OC)cc4c2cc1OC)CN1CCCC1C3 (stereo unspecified) | 51.1 | 15.7 | 68.5 | 18.5 | 45.5 | 40.3 | 13.8 | 72.2 | – | – | – | – | – | – | – | – |
| COc1cc2c3c(c4cc(OC)c(OC)cc4c2cc1OC)CN1CCCC1C3.O=C(O)CC(O)(CC(=O)O)C(=O)O (stereo unspecified) | – | – | – | – | – | – | – | – | 65.2 | – | – | – | – | – | – | – |
| COc1cc2c3c(c4cc(OC)c(OC)cc4c2cc1OC)CN1CCCC1C3.O=C(O)c1cc(S(=O)(=O)O)ccc1O (stereo unspecified) | 42.2 | 15.6 | 79.9 | 35.7 | 38.6 | 21.3 | 62.1 | 92.8 | – | – | – | – | – | – | – | – |
| COc1ccc2c3c(c4cc(OC)c(OC)cc4c2c1)CC1CCCN1C3 (racemic) [(+/-)-ANTOFINE] | 66.3 | 56.7 | 69.7 | 68.8 | 26.7 | < 25 | 54.4 | 80.7 | – | – | – | – | – | – | – | – |
| COc1ccc2c3c(c4cc(OC)c(OC)cc4c2c1)CN1CCCC1C3 (racemic) [(+/-)-DEOXYTYLOPHORININE] | 67.4 | – | 66.7 | 65 | 60 | < 25 | 26.1 | 75 | – | 79.2 | – | – | – | – | – | – |
| CNCC(=O)N[C@@H](CO)C(=O)N[C@H]1[C@H](O)[C@@H](O)[C@H](n2ccc(N)nc2=O)O[C@@H]1C(N)=O [NINGNANMYCIN] | – | – | – | 28.2 | – | 440 (≈ 992 µM) | – | – | – | – | 23 | 50.5 | 42.1 | 27 | 51.3 | 59.3 |
| COc1cc2c3c(c4cc(OC)c(OC)cc4c2cc1OC)CN1CCCC1C3 (stereo unspecified) [TYLOPHORINE 2-HYDROXYSUCCINIC ACID SALT] | – | – | – | – | – | – | – | – | – | 69.1 | – | – | – | – | – | – |
| COc1cc2c3c(c4cc(OC)c(OC)cc4c2cc1OC)CN1CCCC1C3.Nc1ccc(S(=O)(=O)O)cc1 (stereo unspecified) [TYLOPHORINE P-AMINOBENZENESULFONIC ACID SALT] | 75.6 | 31.4 | 74.3 | 58.8 | 38.6 | 14.3 | 34.5 | 80.9 | – | – | – | – | – | – | – | – |
| COc1cc2c3c(c4cc(OC)c(OC)cc4c2cc1OC)CN1CCCC1C3.O=C(O)c1ccc(O)cc1 (stereo unspecified) [TYLOPHORINE P-HYDROXYBENZOIC ACID SALT] | 60.9 | 50 | 70 | 54.7 | 54.9 | 7.7 | 42.9 | 84.9 | – | – | – | – | – | – | – | – |
